Measured values collected from several papers.
Lines come from different studies, so protocols differ. pIC50: −log10 of the molar value.
Observed: cell growth or viability

Compound | cell line | test | conditions | quantity | value
Cc1ncsc1-c1ccc([C@H](C)NC(=O)[C@@H]2C[C@@H](O)CN2C(=O)[C@@H](c2cc(N3CCC(CN4CCC(OC5CC(Oc6cc(N7C8CCC7CN(c7cc(-c9ccccc9O)nnc7N)C8)ccn6)C5)CC4)CC3)no2)C(C)C)cc1 (some centres unmarked) | NCI-H1944 | ATP luminescence | 7 days | pIC50 | 7.69
O=C(NCc1ccccc1)c1cn(Cc2ccc(C(F)(F)F)cc2)c2ccc(Oc3ccccc3)cc2c1=O | HCC1419 | – | 72 h | CC50 | > 50 µM
COc1cnc(OC)n2nc(NS(=O)(=O)c3c(OCC(F)F)cccc3C(F)(F)F)nc12 | L02 | CCK-8 | 1.56 µM, 72 h | inhibition | 0%
CCOc1ccccc1-n1c(CN2CCNCC2)nc2ccc(F)cc2c1=O | PANC-1 | ATP luminescence | 72 h | pIC50 | 7.40
CC[C@@]1(O)C(=O)OCc2c1cc1n(c2=O)Cc2cc3ccccc3nc2-1 | PANC-1 | SRB | 48 h | pIC50 | 6.80
N.N.[Cl][Pt][Cl] | REH | ATP luminescence | 72 h | pIC50 | 6.11
O=C1c2ccccc2-c2c3c(cc4ccnc1c24)OCO3 | MOLT-3 | XTT | 75 h | pIC50 | 5.10
CC[C@H](C)[C@@H]([C@@H](CC(=O)N1CCC[C@H]1[C@H](OC)[C@@H](C)C(=O)N[C@H](C)[C@@H](O)c1ccccc1)OC)N(C)C(=O)[C@@H](NC(=O)[C@@H](NC)C(C)C)C(C)C | L02 | CCK-8 | – | pIC50 | 7.60
